Data set [1] has as its system Plasmodium falciparum. In words: Antiplasmodial activity against chloroquine-sensitive Plasmodium falciparum 3D7 assessed as suppression of parasitemia by microscopic analysis.
Data set [2] has as its system Plasmodium berghei. Kind of data set: Antimalarial activity against Plasmodium berghei NK65 infected in human HepG2 cells after 48 hrs by RT-PCR. Format: functional, organism-based. The conditions noted are these: NK65, HepG2, 48 h. An outline of the steps:
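P. berghei NK65 sporozoites (10,000 per well) added to human HepG2 monolayers seeded the day before, in DMEM with 10% FBS, with compound diluted in PBS; 37°C, 5% CO2, 48 h. Medium and compound were renewed at 24 h. Parasite 18S rRNA copies were quantified by real-time PCR against a plasmid standard and expressed relative to untreated control. IC50 was obtained by nonlinear regression.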

Data set [3] relates to Plasmodium falciparum. In words: Antiplasmodial activity against chloroquine-resistant Plasmodium falciparum W2mef assessed as suppression of parasitemia by microscopic analysis.
Data set [4] is described as follows: Inhibition of Plasmodium vivax FPPS.
Data set [5] can be described thus: Inhibition of Plasmodium vivax GGPPS.
Data set [6] is described as follows: Cytotoxicity against human HepG2 cells after 22 hrs. In kind it is cell-based. As to conditions: read-out: TC50. An outline of the steps:
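HepG2 cells were seeded at 70% confluence the day before treatment, then exposed to a range of inhibitor concentrations for 22 h at 37°C, 5% CO2. CellTiter One reagent was then added for 2 h more, and OD495 was read. IC50 (TC50) was fit by nonlinear regression of percent viable cells against concentration.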

Data set [7] can be described thus: Partition coefficient, log P of the compound. In kind it is physicochemical. The conditions noted are these: octanol/water.
The test system of data set [8] is Plasmodium berghei. In words: Antiplasmodial activity against Plasmodium berghei NK65 infected in 12 wk old C57BL/6 mouse assessed as prepatent period at 2 mg/kg, ip administered once daily via a regimen of day 2, 1 pre-infection, on the day of infection followed by day 1 and 2 postinfection for 5 days by microscopic analysis. In kind it is functional. The conditions noted are these: route intraperitoneal.

The subject of data set [9] is Plasmodium berghei. Kind of data set: Antiplasmodial activity against 3000 Plasmodium berghei NK65 liver stage sporozoites infected in 12 wk old C57BL/6 mouse assessed as delay in prepatent period at 2 mg/kg, ip administered once daily via a regimen of day 2, 1 pre-infection, on the day of infection followed by day 1 and 2 postinfection for 5 days by microscopic analysis. In kind it is functional. As to conditions: route intraperitoneal. An outline of the steps:
(§1)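 Mice were given compound i.p. once daily from 2 days before to 2 days after sporozoite challenge (5 doses). Challenge was 3,000 infectious P. berghei sporozoites. Parasitemia was followed by blood smear until 3–5%, then mice were sacrificed. Complete protection means no blood-stage parasites in smears; observation lasted 28 days.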

For data set [10], the system named is Plasmodium berghei. Kind of data set: Antiplasmodial activity against Plasmodium berghei NK65 infected in 12 wk old C57BL/6 mouse assessed as prepatent period at 5 mg/kg, ip administered once daily via a regimen of day 2, 1 pre-infection, on the day of infection followed by day 1 and 2 postinfection for 5 days by microscopic analysis. Format: functional. As to conditions: route intraperitoneal.

Data set [11] deals with Plasmodium berghei. In words: Antiplasmodial activity against Plasmodium berghei NK65 infected in 14 wk old C57BL/6 mouse assessed as prepatent period at 5 mg/kg, ip administered once daily via a regimen of day 2, 1 pre-infection, on the day of infection followed by day 1 and 2 postinfection […] by microscopic analysis. Format: functional, organism-based. Further details: dose 5 mg/kg.

Data set [12] deals with Plasmodium berghei. In words: Antiplasmodial activity against 3000 Plasmodium berghei NK65 liver stage sporozoites infected in 12 wk old C57BL/6 mouse assessed as delay in prepatent period at 5 mg/kg, ip administered once daily via a regimen of day 2, 1 pre-infection, on the day of infection followed by day 1 and 2 postinfection for 5 days by microscopic analysis. In kind it is functional. As to conditions: route intraperitoneal. An outline of the steps: as §1

The subject of data set [13] is Plasmodium berghei. Kind of data set: Antiplasmodial activity against 5 X 10^6 blood stream Plasmodium berghei NK65 infected in 12 wk old C57BL/6 mouse assessed as prepatent period at 20 mg/kg, ip administered once daily via a regimen of day 2, 1 pre-infection, on the day of infection followed by day 1 and 2 postinfection for 5 days by microscopic analysis. Format: functional. As to conditions: route intraperitoneal. Put shortly:
(§2)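 Mice, five per group, were dosed i.p. daily for 5 days and challenged on day 0 with 5 × 10^6 blood-stage P. berghei parasites. Parasitemia was monitored by blood smear, and the delay in prepatent period was recorded.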

The subject of data set [14] is Plasmodium berghei. Kind of data set: Antiplasmodial activity against 5 X 10^6 blood stream Plasmodium berghei NK65 infected in 12 wk old C57BL/6 mouse assessed as delay in prepatent period at 20 mg/kg, ip administered once daily via a regimen of day 2, 1 pre-infection, on the day of infection followed by day 1 and 2 postinfection for 5 days by microscopic analysis. In kind it is functional. The conditions noted are these: route intraperitoneal. Put shortly:
as §2

Data set [15] relates to Plasmodium berghei. Kind of data set: Antiplasmodial activity against Plasmodium berghei NK65 infected in 12 wk old C57BL/6 mouse assessed as prepatent period at 20 mg/kg, ip administered once daily via a regimen of day 1 pre-infection, on the day of infection followed by day 1 postinfection for 3 days by microscopic analysis. Format: functional. As to conditions: route intraperitoneal.

Data set [16] relates to Plasmodium berghei. Kind of data set: Antiplasmodial activity against 3000 Plasmodium berghei NK65 liver stage sporozoites infected in 12 wk old C57BL/6 mouse assessed as delay in prepatent period at 20 mg/kg, ip administered once daily via a regimen of day 2, 1 pre-infection, on the day of infection followed by day 1 and 2 postinfection for 5 days by microscopic analysis. Format: functional. As to conditions: route intraperitoneal. Put shortly:
as §1

Data set [17] has as its system Plasmodium berghei. Kind of data set: Antiplasmodial activity against Plasmodium berghei NK65 infected in 8 wk old C57BL/6 mouse assessed as prepatent period at 20 mg/kg, ip administered once daily via a regimen of day 1 pre-infection, on the day of infection followed by day 1, 2 and 3 days postinfection […] by microscopic analysis. As to conditions: route intraperitoneal. Format: functional.

For data set [18], the system named is Plasmodium berghei. Kind of data set: Antiplasmodial activity against Plasmodium berghei NK65 infected in 12 wk old BALB/c mouse assessed as prepatent period at 5 mg/kg, ip administered once daily on the day of infection followed by day 1 postinfection for 2 days by microscopic analysis. In kind it is functional. The conditions noted are these: route intraperitoneal.

The test system of data set [19] is Plasmodium berghei. In words: Antiplasmodial activity against Plasmodium berghei NK65 infected in 12 wk old C57BL/6 mouse assessed as prepatent period at 10 mg/kg, ip administered once daily via a regimen of day 1 pre-infection, on the day of infection followed by day 1 postinfection for 3 days by microscopic analysis. Further details: dose 10 mg/kg. Format: functional, organism-based.

Data set [20] deals with Plasmodium berghei. In words: Antiplasmodial activity against Plasmodium berghei NK65 infected in 12 wk old BALB/c mouse assessed as prepatent period assessed as complete suppression of parasitemia at 20 mg/kg, ip administered once daily via a regimen of day 2, 1 pre-infection, on the day of infection followed by day 1 and 2 postinfection […] by microscopic analysis. In kind it is functional. The conditions noted are these: route intraperitoneal.

The test system of data set [21] is Plasmodium berghei. In words: Antiplasmodial activity against Plasmodium berghei NK65 infected in 12 wk old C57BL/6 mouse assessed as prepatent period at 10 mg/kg, ip administered once daily via a regimen of day 2, 1 days pre-infection, on the day of infection followed by day 1 postinfection for 4 days by microscopic analysis. Format: functional, organism-based. More on the design: dose 10 mg/kg.

Data set [22] concerns Plasmodium berghei. Kind of data set: Antiplasmodial activity against 5 X 10^6 blood stream Plasmodium berghei NK65 infected in 12 wk old C57BL/6 mouse assessed as parasitemia at 20 mg/kg, ip administered once daily via a regimen of day 2, 1 pre-infection, on the day of infection followed by day 1 and 2 postinfection for 5 days by microscopic analysis. In kind it is functional. The conditions noted are these: route intraperitoneal. An outline of the steps: as §2

The subject of data set [23] is Plasmodium berghei. In words: Antiplasmodial activity against Plasmodium berghei NK65 infected in 12 wk old BALB/c mouse assessed as prepatent period at 17 mg/kg, ip administered once daily on the day of infection followed by day 1 postinfection for 2 days by microscopic analysis. Format: functional. As to conditions: route intraperitoneal.
Data set [24] relates to Plasmodium berghei. Kind of data set: Antiplasmodial activity against Plasmodium berghei NK65 infected in 12 wk old BALB/c mouse assessed as prepatent period at 20 mg/kg, ip administered once daily via regimen of 1 preinfection, on day of infection followed by regimen of 1 day post infection for 3 days by microscopic analysis. Format: functional. The conditions noted are these: route intraperitoneal.

Data set [25] has as its system Plasmodium berghei. In words: Antiplasmodial activity against Plasmodium berghei NK65 infected in 8 wk old C57BL/6 mouse assessed as prepatent period at 20 mg/kg, ip administered once daily via regimen of […], on the day of infection followed by day 1 postinfection for 4 days by microscopic analysis. The conditions noted are these: route intraperitoneal. In kind it is functional.

Values joined by “and” are separate entries in the source; they are usually repeats but may differ in a detail not shown here. Equal values may be shown once. Active and inactive are the calls of the source. The rule behind the calls is not given here.

For orientation: IC50 means the midpoint of a concentration-inhibition curve. A word on the Ki: it is the equilibrium dissociation constant of an inhibitor or competing ligand from its target. The logP is a log measure of how a compound divides between an organic and an aqueous phase. Take `CCCCCCCCCCN(C)CC(P(=O)(O)O)P(=O)(O)O`: the half-maximal inhibitory concentration (IC50) in the data set with Plasmodium falciparum [1] is 0.45 µM; in the data set on Plasmodium berghei [2], 8 µM; with Plasmodium falciparum [3], 2.2 µM; in data set [4], 1.5 µM; in [5], 0.7 µM. Also, the Ki is 0.043 µM in data set [4] and 0.016 µM in data set [5]. In data set [6], the CC50 at 22 h was found to be 1000 µM. Also, the logP in data set [7] (read-out: logP) was -3.4. Moreover, the figures for the Activity with Plasmodium berghei [8] and in the data set with Plasmodium berghei [9] were 9 days and 5 days, respectively.

`COC(=O)[C@H](CC(C)C)NC(=O)c1ccc(NC[C@@H](N)CS)cc1-c1cccc2ccccc12` came in with an IC50 with Plasmodium berghei [2] of 30 µM. Further, the Activity was 4 days with Plasmodium berghei [10] and 0 days with Plasmodium berghei [12]. For the same compound, in the data set with Plasmodium berghei [11], the outcome was inactive.

As to `O=P(O)(O)C(O)(Cc1cccnc1)P(=O)(O)O` [RISEDRONIC ACID], the Activity with Plasmodium berghei [13] was found to be 2 days; with Plasmodium berghei [14] it was 1 days; in the data set with Plasmodium berghei [15], 2.5 days; in the data set with Plasmodium berghei [16], 4 days; in the data set on Plasmodium berghei [17], 6 days; in the data set with Plasmodium berghei [18], 0.5 days. Also, the Activity with Plasmodium berghei [20] was 8 days and 3 days; in the data set on Plasmodium berghei [22], 0.09%; with Plasmodium berghei [23] it was 1 days; in the data set on Plasmodium berghei [24], 0.5 days; in the data set on Plasmodium berghei [25] it was 4 days. Further, the IC50 in the data set on Plasmodium falciparum [1] stood at 1.2 µM; with Plasmodium berghei [2] it was 16 µM; in the data set with Plasmodium falciparum [3] it was 1.4 µM; in [4], 1.7 µM; in data set [5], 1.1 µM. Besides, the outcome in the data set on Plasmodium berghei [19] and with Plasmodium berghei [21] was inactive. Moreover, the Ki came out at 0.048 µM in data set [4] and 0.024 µM in data set [5]. Further, the CC50 at 22 h in [6] amounted to 13000 µM. In [7], this compound came in with a logP of -5.5.

Compound `NCCC(O)(P(=O)(O)O)P(=O)(O)O` [PAMIDRONIC ACID] returned an IC50 in the data set with Plasmodium berghei [2] of more than 200 µM.

The values above are taken from ChEMBL document CHEMBL1671697, “Lipophilic bisphosphonates are potent inhibitors of Plasmodium liver-stage growth” (Antimicrob Agents Chemother, 2010).
